For assay [1], the system named is HeLa. The assay can be described thus: Induction of mitotic arrest in human HeLa cells harboring Mps1-C604F mutant assessed as decrease in average mitotic time with mis seggregation at 200 nM relative to control. On the set-up: scale not given: the % may be the effect or the level left. Format: functional.
For assay [2], the system named is HCT-116. In words: Antiproliferative activity against human HCT-116 cells harboring Mps1 C604Y-A mutant assessed as change in Mps1 expression level by Western blot analysis. Format: functional, cell-based. In outline: (§1)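 Lysis in Tris/HCl pH 7.5 with 150 mM NaCl, 1% Triton X-100, DTT, EDTA, phosphatase and protease inhibitors. SDS-PAGE, transfer to nitrocellulose, block in 4% BSA 0.5 h at room temperature, primary antibody (Mps1-NT) overnight at 4 °C, secondary 1:2000 for 1 h, ECL chemiluminescence detection.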
In general terms: In western blotting, separated proteins are transferred to a membrane and probed.

For assay [3], the system named is HCT-116. In words: Inhibition of colony formation in human HCT-116 cells harboring Mps1 C604Y-B mutant assessed as cell survival at 60 nM incubated for 14 days by crystal violet staining based colony formation assay. As to conditions: time 14.0 day. Format: functional. In outline: (§2)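 About 500–600 cells per 6-well plated on day 0, Cpd-5 added day 1 at 60 nM, colonies grown to day 14. Fixed 10 min in 96% methanol, stained with 0.1% crystal violet, scanned and analysed. Parental and drug-selected clones tested side by side.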

The test system of assay [4] is HCT-116. In words: Inhibition of colony formation in human HCT-116 cells harboring Mps1 C604Y-B mutant assessed as cell survival incubated for 5 days crystal violet staining based colony formation assay. In kind it is functional. As to conditions: HCT-116, 120 h. The procedure, abridged: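 Cells (~1500 per well, 96-well format) seeded day 0; inhibitor added day 1 over a range of concentrations; on day 6 fixed 10 min in 96% methanol, stained with 0.1% crystal violet, washed, scanned and quantified. Grown in DMEM with 6% FCS, penicillin-streptomycin, 2 mM L-glutamine. Survival relative to untreated; IC50 from curve fit, average of three independent experiments.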

The test system of assay [5] is U2OS. The assay can be described thus: Induction of mitotic arrest in human U2OS cells harboring LAP-Mps1 C604Y mutant assessed as maintain in checkpoint-dependent arrest at 100 nM incubated for 16 hrs in the presence of nocodazole. Format: functional, cell-based. In outline: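 About 10 000 cells per 96-well plated on day 0. On day 1, nocodazole (200 ng/ml) plus Cpd-5 at various concentrations added for 16 h. Fixed in 5% formaldehyde, stained for phospho-histone H3-Ser10 and DAPI, up to nine images per well (~3000 cells). Mitotic index = pH3S10-positive/DAPI-positive cells, normalized; three independent experiments.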

For another assay, the species on record is Homo sapiens. In words: Inhibition of recombinant Mps1 S611R mutant (unknown origin) assessed as KNL1 phosphorylation level incubated for 10 min by Western blot analysis.
Assay [6] concerns HCT-116. In words: Inhibition of colony formation in human HCT-116 cells harboring wild-type Mps1 assessed as cell survival at 60 nM incubated for 14 days by crystal violet staining based colony formation assay. As to conditions: time 14.0 day. In kind it is functional. In outline: as §2
For assay [7], the system named is HeLa. In words: Induction of mitotic arrest in human HeLa cells expressing histone H2B-YFP assessed as chromosome misalignment at 50 to 100 nM incubated for 16 hrs by time-lapse microscopy relative to control. Format: functional. As to conditions: dose 50-100 nM. The procedure, abridged: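 HeLa H2B-YFP cells imaged live at 37 °C in L-15 after DMSO or 50/100 nM Cpd-5. Anaphases scored for missegregation as mild (up to 3 chromosomes) or severe (>3 chromosomes), 50 cells per condition.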

The test system of the next assay is DLD-1. The assay can be described thus: cells. Format: functional, cell-based. As to conditions: Homo sapiens, DLD-1, 120 h.
The test system of assay [8] is HeLa. In words: Antiproliferative activity against human HeLa cells harboring Mps1 I598F mutant assessed as change in Mps1 expression level by Western blot analysis. In kind it is functional, cell-based. The procedure, abridged:
as §1

In assay [9] the test system is U2OS. The assay can be described thus: cells. In kind it is functional, cell-based. As to conditions: Homo sapiens, 120 h.
The subject of assay [10] is HCT-116. The assay can be described thus: Inhibition of colony formation in human HCT-116 cells harboring Mps1 531M mutant assessed as cell survival at 60 nM incubated for 14 days by crystal violet staining based colony formation assay. Format: functional. As to conditions: time 14.0 day. The procedure, abridged:
as §2

Assay [11] has as its system HeLa. The assay can be described thus: Inhibition of colony formation in human HeLa cells harboring wild-type Mps1 assessed as cell survival at 60 nM incubated for 14 days by crystal violet staining based colony formation assay. In kind it is functional. As to conditions: time 14.0 day. In outline: as §2
Assay [12] has as its system HeLa. The assay can be described thus: cells. Format: functional, cell-based. As to conditions: Homo sapiens, 120 h.
The subject of assay [13] is HeLa. In words: Inhibition of colony formation in human HeLa cells harboring Mps1 C604Y mutant at 80 nM incubated for 14 days in the presence of oligonucleotide by crystal violet staining based colony formation assay. Format: functional, cell-based. As to conditions: time 14.0 day. In outline: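 HeLa (1 × 10^6) transfected with mock, a 100-bp repair oligonucleotide alone, or oligonucleotide plus pX330 Cas9/Mps1-targeting gRNA. Selected with 80 nM Cpd-5 for 14 days in 10-cm plates, then stained with crystal violet.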

Assay [14] deals with HeLa. The assay can be described thus: Induction of mitotic arrest in human HeLa cells harboring Mps1 C604Y mutant assessed as initiating anaphase at 200 nM and measured after nuclear envelope breakdown. Format: functional, cell-based.

Calls of active or inactive are those of the source. The rule behind the calls is not given here.

By IC50 is commonly meant the concentration needed to halve the response being measured. Take `CCc1cccc(CC)c1NC(=O)c1nn(C)c2c1CCc1cnc(Nc3ccc(N4CCN(C)CC4)cc3OC)nc1-2`: the Activity was determined as 70% in the assay on HeLa [1] and 100% with HeLa [7]. Also, the outcome in the assay with HCT-116 [2], with HeLa [8] and with HeLa [14] was inactive. The inhibition entry in the assay on HCT-116 [3], in the assay filed under Homo sapiens and in the assay with HCT-116 [10] was “Active” in each case. In addition, the IC50 in the assay on HCT-116 [4] amounted to 310 nM; in the assay on DLD-1 it was 24.6 nM; in the assay with U2OS [9], 20.6 nM; in the assay with HeLa [12], 252 nM. The outcome with U2OS [5] and in the assay with HeLa [13] was Active. In addition, the inhibition result with HCT-116 [6] and with HeLa [11] was “inactive” each time.
